From ChEMBL document CHEMBL4371012, “Development of Macrocyclic Peptides Containing Epoxyketone with Oral Availability as Proteasome Inhibitors” (J Med Chem, 2018)
pIC50: −log10 of the molar value. The source made the active and inactive calls. The calls are words filed in the database; no cut-off is given here.

How the values were obtained:
[1] = target: T1, Proteasome Macropain subunit MB1 (Homo sapiens, UniProt P28074); assay: Inhibition of human 20S proteasome chymotrypsin-like activity using Suc-Leu-Leu-Val-Tyr-AMC as substrate pretreated for 15 mins followed by substrate addition by fluorescence assay
T1 sequence (P28074 whole entry): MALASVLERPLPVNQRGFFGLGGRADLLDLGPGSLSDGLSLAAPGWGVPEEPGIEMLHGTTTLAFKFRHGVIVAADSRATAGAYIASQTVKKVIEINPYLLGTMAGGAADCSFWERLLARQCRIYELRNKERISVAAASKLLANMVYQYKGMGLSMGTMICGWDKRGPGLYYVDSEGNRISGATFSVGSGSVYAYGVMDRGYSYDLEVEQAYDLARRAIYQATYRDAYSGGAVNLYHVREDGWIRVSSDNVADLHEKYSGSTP

MV4-11 = assay: Antiproliferative activity against human MV4-11 cells after 72 hrs by MTS assay; assay type: functional, cell-based; details: MV4-11, 72 h
MM1.S = assay: Antiproliferative activity against human MM1S cells after 72 hrs by MTS assay; assay type: functional, cell-based
RPMI-8226 = assay: Antiproliferative activity against human RPMI8226 cells after 72 hrs by MTS assay; assay type: functional, cell-based; details: RPMI-8226, 72 h
[2] = Metabolic stability in mouse liver microsomes assessed as parent compound remaining at 100 uM after 30 mins by LC-MS/MS analysis; assay type: ADME, Microsome; details: read-out: Stability
How it was run: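 After the microsomal incubation, the clear supernatant was analysed by ESI LC-MS. The read-out was the relative peak area of each parent compound.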

[3] = Metabolic stability in mouse liver microsomes assessed as parent compound remaining at 100 uM after 5 mins by LC-MS/MS analysis; assay type: ADME, Microsome; details: read-out: Stability
[4] = Oral bioavailability in ICR mouse at 25 mg/kg via gavage by LC-MS/MS analysis; assay type: ADME, organism-based; details: in vivo
[5] = AUC (0 to t) in ICR mouse at 5 mg/kg, iv after 1 hr by LC-MS/MS analysis; assay type: ADME, organism-based; design: time < 1 hr, dose 5 mg/kg, route intravenous; details: in vivo
[6] = Cmax in ICR mouse at 25 mg/kg, po via gavage by LC-MS/MS analysis; assay type: ADME, organism-based; design: dose 25 mg/kg, route oral; details: in vivo
[7] = Volume of distribution at steady state in ICR mouse at 5 mg/kg, iv by LC-MS/MS analysis; assay type: ADME, organism-based; details: in vivo, read-out: Vdss
[8] = AUC (0 to t) in ICR mouse at 25 mg/kg, po via gavage after 1 hr by LC-MS/MS analysis; assay type: ADME, organism-based; design: time < 1 hr, dose 25 mg/kg, route oral; details: in vivo
[9] = Tmax in ICR mouse at 25 mg/kg, po via gavage by LC-MS/MS analysis; assay type: ADME, organism-based; details: in vivo
Mus musculus [10] = assay: In vivo inhibition of 20S proteasome chymotrypsin-like activity in Balb/c mouse blood at 30 mg/kg, po measured at 2 to 24 hrs post dose using LLVY-AMC as substrate by fluorescence assay; assay type: functional, organism-based
How it was run: (§1)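 BALB/c mice dosed orally in 0.5% CMC-Na vehicle. Blood was sampled at 2 and 24 h after dosing for proteasome chymotrypsin-like activity.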

[11] = Half life in ICR mouse at 5 mg/kg, iv by LC-MS/MS analysis; assay type: ADME, organism-based; details: in vivo
[12] = Clearance in ICR mouse at 5 mg/kg, iv by LC-MS/MS analysis; assay type: ADME, organism-based; details: in vivo
[13] = Apparent permeability from apical to basolateral side in human Caco2 cells measured at 90 mins time interval by LC-MS/MS analysis; details: Caco-2
[14] = Apparent permeability from basolateral to apical side in human Caco2 cells measured at 90 mins time interval by LC-MS/MS analysis; details: Caco-2
[15] = Efflux ratio of apparent permeability in human Caco2 cells measured at 90 mins time interval by LC-MS/MS analysis; details: Caco-2
Mus musculus [16] = assay: In vivo inhibition of 20S proteasome chymotrypsin-like activity in Balb/c mouse blood at 100 mg/kg, po measured at 2 to 24 hrs post dose using LLVY-AMC as substrate by fluorescence assay; assay type: functional, organism-based; how it was run: as §1

Compound	pIC50 [1]	pIC50 (MV4-11)	pIC50 (MM1.S)	pIC50 (RPMI-8226)	also measured
COC[C@@H]1NC(=O)c2cccnc2OCCCCCCOC[C@@H](C(=O)N[C@@H](Cc2ccccc2)C(=O)[C@@]2(C)CO2)NC1=O	6.63	–	–	–	–
COC[C@@H]1NC(=O)c2ccccc2OCCCCCCC[C@@H](C(=O)N[C@@H](Cc2ccccc2)C(=O)[C@@]2(C)CO2)NC1=O	7.85	7.18	7.49	7.14	–
COC[C@@H]1NC(=O)c2ncccc2OCCCCCCOC[C@@H](C(=O)N[C@@H](Cc2ccccc2)C(=O)[C@@]2(C)CO2)NC1=O	6.61	–	7.43	< 7.00	–
COC[C@@H]1NC(=O)c2ccnn2CCCCCCCOC[C@@H](C(=O)N[C@@H](Cc2ccccc2)C(=O)[C@@]2(C)CO2)NC1=O	7.60	8.30	8.70	8.30	–
COC[C@@H]1NC(=O)c2ccccc2OCCCCCCCCOC[C@@H](C(=O)N[C@@H](Cc2ccccc2)C(=O)[C@@]2(C)CO2)NC1=O	6.46	–	–	–	–
COC[C@@H]1NC(=O)c2cccc(c2)OCCCCCCCCOC[C@@H](C(=O)N[C@@H](Cc2ccccc2)C(=O)[C@@]2(C)CO2)NC1=O	7.29	–	7.96	7.49	–
COC[C@@H]1NC(=O)c2cnn(C)c2CCCCCCOC[C@@H](C(=O)N[C@@H](Cc2ccccc2)C(=O)[C@@]2(C)CO2)NC1=O	7.70	8.52	8.70	8.52	remaining at 0.5 h, 100 µM [2]: 48%
COC[C@@H]1NC(=O)c2cccc(OC)c2OCCCCCCOC[C@@H](C(=O)N[C@@H](Cc2ccccc2)C(=O)[C@@]2(C)CO2)NC1=O	8.40	8.22	8.52	8.30	remaining at 5 min, 100 µM [3]: < 5%
COC[C@@H]1NC(=O)c2ccccc2OCCOCCOC[C@@H](C(=O)N[C@@H](Cc2ccccc2)C(=O)[C@@]2(C)CO2)NC1=O	6.94	7.48	7.92	7.26	–
COC[C@@H]1NC(=O)c2sc(C)nc2OCCCCCCOC[C@@H](C(=O)N[C@@H](Cc2ccccc2)C(=O)[C@@]2(C)CO2)NC1=O	6.41	7.44	7.19	< 7.00	–
COC[C@@H]1NC(=O)[C@@H]2CCCN2C(=O)CCCCCOC[C@@H](C(=O)N[C@@H](Cc2ccccc2)C(=O)[C@@]2(C)CO2)NC1=O	6.45	6.38	6.76	6.46	–
COC[C@@H]1NC(=O)c2ccc(OC)cc2OCCCCCCOC[C@@H](C(=O)N[C@@H](Cc2ccccc2)C(=O)[C@@]2(C)CO2)NC1=O	6.60	–	7.37	< 7.00	–
COC[C@H](NC(=O)c1cnc(C)s1)C(=O)N[C@@H](COC)C(=O)N[C@@H](Cc1ccccc1)C(=O)[C@@]1(C)CO1 [OPROZOMIB]	–	7.55	8.05	7.72	bioavailability [4]: 5.61%; AUC(0-t) at 1 h [5]: 506 ng·h/mL; Cmax [6]: 261 ng/mL; Vd [7]: 0.51 L/kg; AUC(0-t) at 1 h [8]: 142 ng·h/mL; Tmax [9]: 13.2 min; inhibition (Mus musculus [10]): Active; half-life [11]: 2.4 min; remaining at 0.5 h, 100 µM [2]: 60%; clearance [12]: 164 mL/min/kg
COC[C@@H]1NC(=O)c2nccn2CCCCCCCOC[C@@H](C(=O)N[C@@H](Cc2ccccc2)C(=O)[C@@]2(C)CO2)NC1=O	7.43	8.30	8.70	8.30	–
COC[C@@H]1NC(=O)c2ccccc2OCCCCOC[C@@H](C(=O)N[C@@H](Cc2ccccc2)C(=O)[C@@]2(C)CO2)NC1=O	7.44	7.31	7.19	< 7.00	–
COC[C@@H]1NC(=O)c2cc(Cl)ccc2OCCCCCCOC[C@@H](C(=O)N[C@@H](Cc2ccccc2)C(=O)[C@@]2(C)CO2)NC1=O	6.36	–	–	–	remaining at 5 min, 100 µM [3]: < 5%

Compound	pIC50 [1]	pIC50 (MV4-11)	pIC50 (MM1.S)	pIC50 (RPMI-8226)	also measured
COCCc1ccc(OCC(O)CNC(C)C)cc1 (centres undefined) [METOPROLOL]	–	–	–	–	Papp A→B at 1.5 h [13]: 35.2 ×10⁻⁶ cm/s; Papp B→A at 1.5 h [14]: 25.9 ×10⁻⁶ cm/s; efflux ratio at 1.5 h [15]: 0.74
COC[C@@H]1NC(=O)c2ccnn2CCCCCCOC[C@@H](C(=O)N[C@@H](Cc2ccccc2)C(=O)[C@@]2(C)CO2)NC1=O	7.80	8.70	8.52	8.70	bioavailability [4]: 3.72%; AUC(0-t) at 1 h [5]: 784 ng·h/mL; Cmax [6]: 325 ng/mL; Vd [7]: 0.48 L/kg; AUC(0-t) at 1 h [8]: 141 ng·h/mL; Tmax [9]: 4.8 min; inhibition (Mus musculus [10]): Active; half-life [11]: 6 min; remaining at 0.5 h, 100 µM [2]: 75%; clearance [12]: 107 mL/min/kg
COC[C@@H]1NC(=O)c2ccccc2OCCOCCOCCOC[C@@H](C(=O)N[C@@H](Cc2ccccc2)C(=O)[C@@]2(C)CO2)NC1=O	6.43	6.89	7.37	7.09	–
CC[C@H]1OC(=O)[C@H](C)[C@@H](O[C@H]2C[C@@](C)(OC)[C@@H](O)[C@H](C)O2)[C@H](C)[C@@H](O[C@@H]2O[C@H](C)C[C@H](N(C)C)[C@H]2O)[C@](C)(O)C[C@@H](C)C(=O)[C@H](C)[C@@H](O)[C@]1(C)O [ERYTHROMYCIN]	–	–	–	–	Papp A→B at 1.5 h [13]: < 0.19 ×10⁻⁶ cm/s; Papp B→A at 1.5 h [14]: 15.1 ×10⁻⁶ cm/s; efflux ratio at 1.5 h [15]: > 79.5
COC[C@@H]1NC(=O)c2ccc(C)cc2OCCCCCCOC[C@@H](C(=O)N[C@@H](Cc2ccccc2)C(=O)[C@@]2(C)CO2)NC1=O	6.79	–	7.28	< 7.00	–
COC[C@@H]1NC(=O)c2ccccc2OCCCCCCCC[C@@H](C(=O)N[C@@H](Cc2ccccc2)C(=O)[C@@]2(C)CO2)NC1=O	7.46	7.14	6.86	6.92	–
COC[C@@H]1NC(=O)c2ccccc2OCCCCCOC[C@@H](C(=O)N[C@@H](Cc2ccccc2)C(=O)[C@@]2(C)CO2)NC1=O	7.68	7.89	7.54	7.13	–
COC[C@@H]1NC(=O)c2cnn(C)c2OCCCCCCOC[C@@H](C(=O)N[C@@H](Cc2ccccc2)C(=O)[C@@]2(C)CO2)NC1=O	7.49	8.40	8.22	7.70	remaining at 0.5 h, 100 µM [2]: 63%
COC[C@@H]1NC(=O)c2cccc(F)c2OCCCCCCOC[C@@H](C(=O)N[C@@H](Cc2ccccc2)C(=O)[C@@]2(C)CO2)NC1=O	7.60	8.05	8.52	8.00	–
COC[C@@H]1NC(=O)c2ccccc2OCCCCCCCCCOC[C@@H](C(=O)N[C@@H](Cc2ccccc2)C(=O)[C@@]2(C)CO2)NC1=O	6.34	–	–	–	–
COC[C@@H]1NC(=O)c2cccn2CCCCCCOC[C@@H](C(=O)N[C@@H](Cc2ccccc2)C(=O)[C@@]2(C)CO2)NC1=O	7.85	7.96	8.40	7.89	remaining at 5 min, 100 µM [3]: < 5%
COC[C@@H]1NC(=O)c2sccc2OCCCCCCOC[C@@H](C(=O)N[C@@H](Cc2ccccc2)C(=O)[C@@]2(C)CO2)NC1=O	6.59	6.88	7.20	6.89	–
COC[C@@H]1NC(=O)c2ccccc2OCCCCCCOC[C@@H](C(=O)N[C@@H](Cc2ccccc2)C(=O)[C@@]2(C)CO2)NC1=O	7.27	7.44	7.24	< 7.00	bioavailability [4]: 2.15%; AUC(0-t) at 1 h [5]: 1240 ng·h/mL; Cmax [6]: 519 ng/mL; inhibition (Mus musculus [16]): Active; Vd [7]: 0.62 L/kg; AUC(0-t) at 1 h [8]: 133 ng·h/mL; Tmax [9]: 4.8 min; inhibition (Mus musculus [10]): inactive; half-life [11]: 9.6 min; remaining at 5 min, 100 µM [3]: < 5%; clearance [12]: 67.2 mL/min/kg
COC[C@@H]1NC(=O)c2ccc(F)cc2OCCCCCCOC[C@@H](C(=O)N[C@@H](Cc2ccccc2)C(=O)[C@@]2(C)CO2)NC1=O	6.69	–	7.16	< 7.00	–
COC[C@@H]1NC(=O)c2ccc(Cl)cc2OCCCCCCOC[C@@H](C(=O)N[C@@H](Cc2ccccc2)C(=O)[C@@]2(C)CO2)NC1=O	7.00	7.59	7.37	< 7.00	–
COC[C@@H]1NC(=O)c2ccccc2OCCCCCCCOC[C@@H](C(=O)N[C@@H](Cc2ccccc2)C(=O)[C@@]2(C)CO2)NC1=O	7.20	7.41	7.11	< 7.00	–
